According to ChEMBL document CHEMBL3627671, “Novel derivatives of nitro-substituted salicylic acids: Synthesis, antimicrobial activity and cytotoxicity” (Bioorg Med Chem, 2015):
Converted amounts (≈) assume the structure as drawn.

Tests used:
Assay type in all cases: functional
[1] = test system: Mycobacterium tuberculosis; assay: Antimycobacterial activity against Mycobacterium tuberculosis H37Rv 331/88 after 14 days; conditions: H37Rv 331/88, 336 h
[2] = test system: Mycobacterium tuberculosis; assay: Antimycobacterial activity against Mycobacterium tuberculosis H37Rv 331/88 after 21 days; conditions: H37Rv 331/88, 504 h
Mycobacterium avium [3] = assay: Antimycobacterial activity against Mycobacterium avium 330/80 after 14 days; conditions: 330/80, 336 h
Mycobacterium avium [4] = assay: Antimycobacterial activity against Mycobacterium avium 330/80 after 21 days; conditions: 330/80, 504 h
Mycobacterium kansasii [5] = assay: Antimycobacterial activity against Mycobacterium kansasii 235/80 after 7 days; conditions: 235/80, 168 h
Outline: (§1)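 Šula's semisynthetic medium micromethod at 37 °C, read after 7, 14 and 21 days. The 1.0 McFarland suspension was diluted 10^-4. MIC determined. 6509/96 is a clinical isolate.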

Mycobacterium kansasii [6] = assay: Antimycobacterial activity against Mycobacterium kansasii 235/80 after 14 days; conditions: 235/80, 336 h; outline: as §1
Mycobacterium kansasii [7] = assay: Antimycobacterial activity against Mycobacterium kansasii 235/80 after 21 days; conditions: 235/80, 504 h; outline: as §1
Mycobacterium kansasii [8] = assay: Antimycobacterial activity against Mycobacterium kansasii 6509/96 after 7 days; conditions: 6509/96, 168 h; outline: as §1
Mycobacterium kansasii [9] = assay: Antimycobacterial activity against Mycobacterium kansasii 6509/96 after 14 days; conditions: 6509/96, 336 h; outline: as §1
Mycobacterium kansasii [10] = assay: Antimycobacterial activity against Mycobacterium kansasii 6509/96 after 21 days; conditions: 6509/96, 504 h; outline: as §1
Staphylococcus aureus [11] = assay: Antibacterial activity against Staphylococcus aureus CCM 4516/08 after 24 hrs by microdilution broth method; conditions: CCM 4516/08, 24 h
Staphylococcus aureus [12] = assay: Antibacterial activity against Staphylococcus aureus CCM 4516/08 after 48 hrs by microdilution broth method; conditions: CCM 4516/08, 48 h
Staphylococcus aureus [13] = assay: Antibacterial activity against methicillin-resistant Staphylococcus aureus H 5996/08 after 24 hrs by microdilution broth method; conditions: H 5996/08, 24 h
Staphylococcus aureus [14] = assay: Antibacterial activity against methicillin-resistant Staphylococcus aureus H 5996/08 after 48 hrs by microdilution broth method; conditions: H 5996/08, 48 h
[15] = test system: Staphylococcus epidermidis; assay: Antibacterial activity against Staphylococcus epidermidis H 6966/08 after 24 hrs by microdilution broth method; conditions: H 6966/08, 24 h
Outline: (§2)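 Mueller-Hinton broth microdilution (modified M07-A07), pH 7.4 (±0.2). Compounds dissolved in DMSO, tested at final 500 to 0.49 µmol/L. Inoculum in sterile water matched to 0.5 McFarland. Incubated in the dark, humid atmosphere, 35 °C, read at 24 and 48 h visually and at 540 nm. MIC taken as ≥95% growth reduction (IC95) versus control.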

[16] = test system: Staphylococcus epidermidis; assay: Antibacterial activity against Staphylococcus epidermidis H 6966/08 after 48 hrs by microdilution broth method; conditions: H 6966/08, 48 h; outline: as §2
Enterococcus sp. [17] = assay: Antibacterial activity against Enterococcus sp. J 14365/08 after 24 hrs by microdilution broth method; conditions: J 14365/08, 24 h; outline: as §2
Enterococcus sp. [18] = assay: Antibacterial activity against Enterococcus sp. J 14365/08 after 48 hrs by microdilution broth method; conditions: J 14365/08, 48 h; outline: as §2
Escherichia coli [19] = assay: Antibacterial activity against Escherichia coli CCM4517 after 24 hrs by microdilution broth method; conditions: CCM4517, 24 h; outline: as §2
Escherichia coli [20] = assay: Antibacterial activity against Escherichia coli CCM4517 after 48 hrs by microdilution broth method; conditions: CCM4517, 48 h; outline: as §2
Klebsiella pneumoniae [21] = assay: Antibacterial activity against Klebsiella pneumoniae D 11750/08 after 24 hrs by microdilution broth method; conditions: D 11750/08, 24 h; outline: as §2
Klebsiella pneumoniae [22] = assay: Antibacterial activity against Klebsiella pneumoniae D 11750/08 after 48 hrs by microdilution broth method; conditions: D 11750/08, 48 h; outline: as §2
Klebsiella pneumoniae [23] = assay: Antibacterial activity against ESBL-positive Klebsiella pneumoniae J 14368/08 after 24 hrs by microdilution broth method; conditions: J 14368/08, 24 h; outline: as §2
Klebsiella pneumoniae [24] = assay: Antibacterial activity against ESBL-positive Klebsiella pneumoniae J 14368/08 after 48 hrs by microdilution broth method; conditions: J 14368/08, 48 h; outline: as §2
Pseudomonas aeruginosa [25] = assay: Antibacterial activity against Pseudomonas aeruginosa CCM 1961 after 24 hrs by microdilution broth method; conditions: CCM 1961, 24 h; outline: as §2
Pseudomonas aeruginosa [26] = assay: Antibacterial activity against Pseudomonas aeruginosa CCM 1961 after 48 hrs by microdilution broth method; conditions: CCM 1961, 48 h; outline: as §2
Candida albicans [27] = assay: Antifungal activity against Candida albicans ATCC 44859 after 24 hrs by microdilution broth method; conditions: ATCC 44859, 24 h
Outline: (§3)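 CLSI M27-A3 broth microdilution in RPMI 1640 with glutamine, buffered to pH 7.0 with MOPS; DMSO diluent. Yeast inoculum 5 × 10^3 ± 0.2 CFU/mL. Moulds grown on Sabouraud agar 3–10 days before spore harvest, final inoculum 0.5-5 × 10^4 CFU/mL, checked in a Bürker chamber. Incubated dark, humid, 35 °C, read at 24 and 48 h visually and at 540 nm. MIC taken as ≥80% (yeasts) or ≥50% (filamentous) growth reduction versus control.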

Candida albicans [28] = assay: Antifungal activity against Candida albicans ATCC 44859 after 48 hrs by microdilution broth method; conditions: ATCC 44859, 48 h; outline: as §3
Candida tropicalis [29] = assay: Antifungal activity against Candida tropicalis 156 after 24 hrs by microdilution broth method; conditions: Candida tropicalis, 156, 24 h; outline: as §3
Candida tropicalis [30] = assay: Antifungal activity against Candida tropicalis 156 after 48 hrs by microdilution broth method; conditions: Candida tropicalis, 156, 48 h; outline: as §3
Pichia kudriavzevii [31] = assay: Antifungal activity against Candida krusei E28 after 24 hrs by microdilution broth method; conditions: E28, 24 h; outline: as §3
Pichia kudriavzevii [32] = assay: Antifungal activity against Candida krusei E28 after 48 hrs by microdilution broth method; conditions: E28, 48 h; outline: as §3
Nakaseomyces glabratus [33] = assay: Antifungal activity against Candida glabrata 20/I after 24 hrs by microdilution broth method; outline: as §3
Nakaseomyces glabratus [34] = assay: Antifungal activity against Candida glabrata 20/I after 48 hrs by microdilution broth method; outline: as §3
Trichosporon asahii [35] = assay: Antifungal activity against Trichosporon asahii 1188 after 24 hrs by microdilution broth method; conditions: Trichosporon asahii, 1188, 24 h; outline: as §3
Trichosporon asahii [36] = assay: Antifungal activity against Trichosporon asahii 1188 after 48 hrs by microdilution broth method; conditions: Trichosporon asahii, 1188, 48 h; outline: as §3
Aspergillus fumigatus [37] = assay: Antifungal activity against Aspergillus fumigatus 231 after 24 hrs by microdilution broth method; conditions: Aspergillus fumigatus, 231, 24 h; outline: as §3
Aspergillus fumigatus [38] = assay: Antifungal activity against Aspergillus fumigatus 231 after 48 hrs by microdilution broth method; conditions: Aspergillus fumigatus, 231, 48 h; outline: as §3
Lichtheimia corymbifera [39] = assay: Antifungal activity against Absidia corymbifera 272 after 24 hrs by microdilution broth method; conditions: Lichtheimia corymbifera, 272, 24 h; outline: as §3
Lichtheimia corymbifera [40] = assay: Antifungal activity against Absidia corymbifera 272 after 48 hrs by microdilution broth method; conditions: Lichtheimia corymbifera, 272, 48 h; outline: as §3
[41] = test system: Trichophyton mentagrophytes; assay: Antifungal activity against Trichophyton mentagrophytes 445 after 24 hrs by microdilution broth method; conditions: Trichophyton mentagrophytes, 445, 24 h
[42] = test system: Trichophyton mentagrophytes; assay: Antifungal activity against Trichophyton mentagrophytes 445 after 48 hrs by microdilution broth method; conditions: Trichophyton mentagrophytes, 445, 48 h

O=C(Nc1ccc([N+](=O)[O-])c(C(F)(F)F)c1)c1cc([N+](=O)[O-])ccc1O
MIC [1]: 32 µM (≈ 11.9 µg/mL)
MIC [2]: 32 µM (≈ 11.9 µg/mL)
MIC (Mycobacterium avium [3]): 125 µM (≈ 46.4 µg/mL)
MIC (Mycobacterium avium [4]): 125 µM (≈ 46.4 µg/mL)
MIC (Mycobacterium kansasii [5]): 32 µM (≈ 11.9 µg/mL)
MIC (Mycobacterium kansasii [6]): 62.5 µM (≈ 23.2 µg/mL)
MIC (Mycobacterium kansasii [7]): 125 µM (≈ 46.4 µg/mL)
MIC (Mycobacterium kansasii [8]): 62.5 µM (≈ 23.2 µg/mL)
MIC (Mycobacterium kansasii [9]): 62.5 µM (≈ 23.2 µg/mL)
MIC (Mycobacterium kansasii [10]): 125 µM (≈ 46.4 µg/mL)
MIC (Staphylococcus aureus [11]): 62.5 µM (≈ 23.2 µg/mL)
MIC (Staphylococcus aureus [12]): 62.5 µM (≈ 23.2 µg/mL)
MIC (Staphylococcus aureus [13]): 31.2 µM (≈ 11.6 µg/mL)
MIC (Staphylococcus aureus [14]): 31.2 µM (≈ 11.6 µg/mL)
MIC [15]: 125 µM (≈ 46.4 µg/mL)
MIC [16]: 125 µM (≈ 46.4 µg/mL)
MIC (Enterococcus sp. [17]): > 500 µM
MIC (Enterococcus sp. [18]): > 500 µM
MIC (Escherichia coli [19]): > 500 µM
MIC (Escherichia coli [20]): > 500 µM
MIC (Klebsiella pneumoniae [21]): > 500 µM
MIC (Klebsiella pneumoniae [22]): > 500 µM
MIC (Klebsiella pneumoniae [23]): > 500 µM
MIC (Klebsiella pneumoniae [24]): > 500 µM
MIC (Pseudomonas aeruginosa [25]): > 500 µM
MIC (Pseudomonas aeruginosa [26]): > 500 µM
MIC (Candida albicans [27]): > 500 µM
MIC (Candida albicans [28]): > 500 µM
MIC (Candida tropicalis [29]): > 500 µM
MIC (Candida tropicalis [30]): > 500 µM
MIC (Pichia kudriavzevii [31]): > 500 µM
MIC (Pichia kudriavzevii [32]): > 500 µM
MIC (Nakaseomyces glabratus [33]): > 500 µM
MIC (Nakaseomyces glabratus [34]): > 500 µM
MIC (Trichosporon asahii [35]): > 500 µM
MIC (Trichosporon asahii [36]): > 500 µM
MIC (Aspergillus fumigatus [37]): > 500 µM
MIC (Aspergillus fumigatus [38]): > 500 µM
MIC (Lichtheimia corymbifera [39]): > 500 µM
MIC (Lichtheimia corymbifera [40]): > 500 µM
MIC [41]: > 500 µM
MIC [42]: > 500 µM
